Shown are actives, neighbours in structure and some others; about 1.9% of the full set was active somewhere.
T cell modulator = T cell immune modulation candidate; 2C CD8+ T cell-vesicle binding, flow cytometry; hits give low values; response (vesicle binding), % at 7 µM; actives 0.068% (n = 330,000);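 active means response, share of CD8 T cells binding vesicles, and their 90th percentile fluorescence all below set limits, cut at about 80% in these data, passing the limit was not always enough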;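 further: values below 100% mean blocked vesicle binding to the CD8+ T cells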
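Material: murine 2C transgenic CD8+ T lymphocytes / Also added: QL9-peptide-loaded Drosophila micro-vesicles bearing Ld, ICAM-1 and B7-1 / Schedule: binding step 1.5 h, 37 °C, antibody labelling 20 min, ice / Signal: flow cytometry, PE anti-B7-1 (FL2) versus Alexa647 anti-CD8 (FL8), PFA-fixed / Evaluation: percent CD8+ FL2 mean versus row control / Benchmarks: naked versus QL9-loaded vesicles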
V-ATPase pH = yeast V-ATPase proton transport regulation by pHLuorin | S. cerevisiae, pHLuorin cytosolic pH fluorescence | response, % at 10 µM | actives 0.37% (n = 350,000) | AID 504577; in the data active means response mostly above about 7.3%, no sharp cut-off; inactive means mostly below about 5.4%; further: actives read high
KLK7 zymogen act = proKLK7 (human) activation, primary screen; P49862; purified proKLK7, EDANS-DABCYL substrate fluorescence; 100% is mature enzyme control, 0% vehicle; activation, % at 7 µM; actives 0.9% (n = 370,000);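 active means activation above the mean of all tested compounds plus 3 SD, computed per campaign excluding outliers beyond control limits, cut at about 13% in these data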
Target sequence (P49862 whole entry, looked up): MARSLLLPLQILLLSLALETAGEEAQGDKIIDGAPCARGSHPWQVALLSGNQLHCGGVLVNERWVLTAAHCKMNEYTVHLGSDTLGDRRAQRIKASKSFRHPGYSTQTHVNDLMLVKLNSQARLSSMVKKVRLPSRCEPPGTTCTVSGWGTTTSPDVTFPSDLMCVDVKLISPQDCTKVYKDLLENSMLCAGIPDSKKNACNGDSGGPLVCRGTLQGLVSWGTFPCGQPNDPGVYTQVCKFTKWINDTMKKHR
MIN6 prolif = induces beta-cell replication in MIN6 cells; proliferation, % at 10 µM; MIN6 cells proliferation, ATPlite luminescence, 48 h; cells starved in 0.2% serum; 100% = growth in 10% serum; actives 0.29% (n = 330,000);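 active means compounds whose signal lies at least 3.5 SD above the mean of all wells on their plate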;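 further: 0% = DMSO-treated cells in low-serum medium and 100% = 10% serum control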
Yeast superoxide = lowers age-related superoxide in aged yeast cells; S. cerevisiae aged cells, superoxide DHE fluorescence; hits give low values; actives 0.18% (n = 330,000); superoxide response (% of plate mean), % at 10 µM;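 active means superoxide response under a set limit, about three screen SD below normal, cut at about 65% in these data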;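 further: yeast aged for seven days with compound at 30 °C before DHE staining; 100% = average MFI of all compound-treated wells on the plate with controls excluded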
Rce1 inh = yeast Ras-converting enzyme inhibition; calls only; yeast membranes, quenched prenylated peptide cleavage fluorescence; actives 0.27% (n = 290,000); Q03530;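 active means fall in fluorescence gain of 50% or more versus controls, with final raw signal at or below 3038400; inconclusive means same 50% fall but final raw signal above 3038400; inactive means fall in fluorescence gain under 50%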;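 further: plate controls were neutral control wells for no effect and wells lacking membranes for full effect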
Target sequence (Q03530 whole entry, looked up): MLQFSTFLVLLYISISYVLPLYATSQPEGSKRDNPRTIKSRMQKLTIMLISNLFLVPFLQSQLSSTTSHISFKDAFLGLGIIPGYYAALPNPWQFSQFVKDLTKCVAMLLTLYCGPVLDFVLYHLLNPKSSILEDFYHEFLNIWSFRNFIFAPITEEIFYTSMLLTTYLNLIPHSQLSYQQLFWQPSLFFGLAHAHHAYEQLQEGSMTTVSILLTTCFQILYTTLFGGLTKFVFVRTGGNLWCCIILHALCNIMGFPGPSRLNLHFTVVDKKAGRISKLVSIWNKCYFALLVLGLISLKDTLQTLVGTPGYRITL
KLK7 act conf = confirmation of human kallikrein-7 zymogen activators; activation, % at 7 µM; AID 686949; shares compounds with KLK7 zymogen act; purified proKLK7, EDANS-DABCYL substrate fluorescence; scaled: vehicle 0, mature enzyme 100; actives 68% (n = 3,200);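 active means activation, as change over the incubation, above the mean of all tested compounds plus 3 SD, cut at about 13% in these data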
EDANS interfere = counter-screen for kallikrein-7 activators: EDANS-DABCYL optical interference; actives 80% (n = 3,200); AID 686952; shares compounds with KLK7 zymogen act; activation, % at 7 µM; EDANS-DABCYL substrate fluorescence interference, no enzyme, 4 h; solvent 0%, active enzyme control 100%;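 active means activation above the all-compound mean plus 3 SD, ignoring values outside control-based bounds, cut at about 4.8% in these data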;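 further: value is the 4 h activation minus the activation read at time zero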
K7 EDANS ctr = counter-screen for kallikrein-7 activators: EDANS-DABCYL interference, dose response; EC50, µM; shares compounds with KLK7 zymogen act; EDANS-DABCYL peptide fluorescence interference, no enzyme; actives 20% (n = 250);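 active means compounds that raise the fluorescence signal in this interference counterscreen, with EC50 at or below 10 µM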;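 further: intact quenched peptide substrate alone read at 355 nm excitation and 520 nm emission; signal is fluorescence gain from T0 to T4 after four hours at room temperature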
* = called active by the depositor; i = inactive; ? = inconclusive; nt = no result shown; + = active, no number.

SMILES	T cell modulator	V-ATPase pH	KLK7 zymogen act	MIN6 prolif	Yeast superoxide	Rce1 inh	KLK7 act conf	EDANS interfere	others
COc1ccc(-c2nnc(C(C)Nc3cccc(C(=O)NC4CC4)c3)o2)cc1 (stereo unspecified)	417	3	0	0	112	nt	nt	nt
O=C(CNC(=O)N1CC(=O)Nc2ccccc21)NCCc1cccc(F)c1	276	-6	0	-3	85	i	nt	nt
CCOc1ccccc1OCCC(=O)OCC(=O)Nc1c(C)cc(C)cc1C	518	-1	0	1	93	i	nt	nt
O=C(CC(=O)c1ccccc1)Nc1ccccn1	139	4	21*	-2	100	i	2	2
CCOC(=O)N1CCN(C(=O)c2cc3c(=O)n4ccccc4nc3s2)CC1	226	1	17*	0	98	i	90*	78*
CN(C)c1ccc(N2C(=NC(=O)C3CCCO3)SC3CS(=O)(=O)CC32)cc1 (stereo unspecified)	414	-1	0	-1	94	i	nt	nt
Cc1cc(=O)oc2cc(NS(=O)(=O)c3ccc(F)cc3)ccc12	i	-4	79*	-4	92	i	65*	75*
O=C(NCc1ccco1)c1ccc2c(c1)N(Cc1ccccc1)CCS2	170	5	-27	-2	88	i	nt	nt
Cc1cc2c(cc(C(=O)OCC(=O)NC3CCCCC3)n2C)o1	nt	-6	0	nt	nt	nt	nt	nt
O=C(C(=O)N1CCN(C(=O)C2CCCC2)CC1)c1cccc(C(F)(F)F)c1	nt	nt	0	nt	nt	nt	nt	nt
O=C(CN1C(=O)NC2(CCCCC2)C1=O)NCCc1ccc(Cl)cc1Cl	350	-2	1	-1	96	nt	nt	nt
O=C(CCn1nnc2ccccc21)N1CCN(c2ccc(F)cc2)CC1	nt	nt	0	nt	nt	nt	nt	nt
NC(=O)c1cc2ccc(O)cc2oc1=Nc1ccccc1	nt	-1	40*	nt	nt	i	10	7.9*
Cc1cc(=O)oc2c(CN3CC(C)OC(C)C3)c(O)c(Cl)cc12 (stereo unspecified)	122	0	149*	-3	108	i	67*	74*
O=C(O)CCC(=O)Nc1ccc(F)cc1	i	1	0	1	95	i	nt	nt
CC1=Nc2ccc(C)c3nc(C)cc(c23)N1c1ccc(C)cc1	176	-1	70*	-3	119	i	2	0
CC(C)(C)NC1=NCCNC(c2ccccc2)=C1	nt	-2	-1	nt	nt	nt	nt	nt
COCC(=O)N(C)c1nnc(-c2ccc([N+](=O)[O-])cc2)s1	480	0	0	-2	100	i	nt	nt
COC(=O)[C@]12C[C@H](CC(=O)NCCCCc3ccccc3)C(=O)N(Cc3cccc4ccccc34)C1=C[C@H](C(C)(C)C)O[C@@H]2C	nt	nt	1	nt	nt	nt	nt	nt
COc1ccc(CCN(Cc2cccs2)S(=O)(=O)c2ccc(F)cc2)cc1OC	nt	nt	0	nt	nt	nt	nt	nt
Cc1cccn2c(=O)c3cc(C(=O)N4COCC4(C)C)sc3nc12	558	3	3	0	119	i	nt	nt
CCCCCCCCNS(=O)(=O)CC1NCc2cc(OC)ccc21 (stereo unspecified)	nt	nt	-1	nt	nt	nt	nt	nt
COc1ccc(OCC(=O)NNC(=O)Cn2c(=O)cnc3ccccc32)cc1	nt	0	0	-1	nt	nt	nt	nt
COCCCn1c(C(=O)N2CC(C)OC(C)C2)cc2c(=O)n3ccccc3nc21 (stereo unspecified)	385	3	83*	0	97	i	70*	71*
COc1ccc(-n2c(SCC(=O)Nc3ccc(S(=O)(=O)Nc4nccs4)cc3)nnc2-c2ccco2)cc1	nt	nt	0	nt	nt	nt	nt	nt
SMILES	T cell modulator	V-ATPase pH	KLK7 zymogen act	MIN6 prolif	Yeast superoxide	Rce1 inh	KLK7 act conf	EDANS interfere	others
CCOC(=O)C1CCN(c2ncnc3c2[nH]c2cccc(OC)c23)CC1	310	6	19*	1	87	?	23*	14*	K7 EDANS ctr=i
O=C(NCc1ccco1)Nc1ccc2nsnc2c1	436	-2	27*	-2	88	i	26*	29*
O=c1cc2oc3cc(O)c(O)cc3c(-c3ccccc3O)c-2cc1O	nt	-3	nt	nt	nt	nt	nt	nt
CC(C)NC[C@H](O)c1ccc(O)c(O)c1	305	0	47*	-7	70	nt	49*	51*
Nc1ccc2nc(-c3ccccc3)[nH]c2c1	654	1	77*	-5	100	+	61*	76*
COc1cccc(NC(=O)CN(C)C(=O)c2cc(C)on2)c1	804	-1	-1	-2	94	i	nt	nt
COc1ccc(C2C3=C(CCCC3=O)N(CC(=O)O)C3=C2C(=O)CCC3)cc1Br	nt	-5	30*	nt	nt	nt	28*	43*
Cn1c(NCc2ccccc2F)nc2cc(-c3cccc(C(F)(F)F)c3)sc2c1=O	nt	nt	0	nt	nt	nt	nt	nt
N#Cc1cnn2c(-c3ccc(Cl)cc3Cl)ccnc12	328	-1	20*	-2	106	i	21*	22*
CCOC(=O)Cn1c(C)c(C#N)c2ccccc21	143	-6	0	-1	101	i	nt	nt
Cc1cccc(C=Nc2ccccc2C(N)=O)c1	323	5	13*	-2	104	i	28*	22*	K7 EDANS ctr=>69
O=c1c(-c2ccccc2)n[nH]c2ccccc12	331	1	0	-2	99	nt	nt	nt
Cc1ccc(SCC(=O)N(C)C2CCS(=O)(=O)C2)cc1 (stereo unspecified)	659	3	0	0	71	i	nt	nt
CCCCN(C(=O)CCC(=O)Nc1cc(C)on1)C(C(=O)NC(C)(C)C)c1ccccc1Cl (stereo unspecified)	256	1	0	-1	100	i	nt	nt
CCCCN1CN2Cc3ccc(C)cc3C2CS1(=O)=O (stereo unspecified)	nt	nt	0	nt	nt	nt	nt	nt
N#CC1=C(N)Oc2cc(O)c(Cl)cc2C1c1cccnc1 (stereo unspecified)	220	1	4	-2	106	i	nt	nt
COc1cc2c(cc1OC)C(C1C(=O)CC(C)CC1=O)N(C(=O)CCl)CC2 (stereo unspecified)	335	1	213*	-1	74	i	9	9.7*
